Six compounds from ChEMBL document CHEMBL1649416, “Structure-based design of potent and selective 2-(quinazolin-2-yl)phenol inhibitors of checkpoint kinase 2” (J Med Chem, 2011) can be followed below.

The series can be described thus: Metabolic stability in mouse microsomes assessed as decrease in parent compound level after 30 mins by LC/MS. In kind it is ADME, Microsome. Particulars: read-out: Activity. In short, it runs like this: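 Compounds were incubated with mouse liver microsomes supplemented with UDP-glucuronosyltransferase, covering primary and secondary metabolism. Turnover was expressed as % of parent metabolized at 30 min.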

Take `Oc1ccccc1-c1nc(N[C@H]2CCNC2)c2ccccc2n1`: the metabolised at 0.5 h turned out to be 25%.
Consider `Oc1ccc(-c2cc[nH]n2)cc1-c1nc(N[C@H]2CCNC2)c2ccccc2n1`, for which the metabolised at 0.5 h worked out at 27%.
Turning to `COc1cc2nc(-c3cc(F)ccc3O)nc(N[C@@H]3CNC[C@H]3C(C)(C)O)c2cc1OC`, the metabolised at 0.5 h worked out at 23%.
Then `Oc1ccc(F)cc1-c1nc(N[C@H]2CCNC2)c2ccccc2n1`, with 27%; and `COCCOc1ccc2c(N[C@H]3CCNC3)nc(-c3cc(F)ccc3O)nc2c1`, with 25%.
For the compound `CC(C)(O)[C@@H]1CNC[C@H]1Nc1nc(-c2cc(-c3cc[nH]n3)ccc2O)nc2ccccc12`, the metabolised at 0.5 h worked out at 22%.
